Test results published in ChEMBL document CHEMBL1157553, “Synthesis of novel aminoglycosides via allylic azide rearrangement for investigating the significance of 2'-amino group” (2010).
Values after ≈ are worked out from the molar mass of the structure shown.

Columns and labels:
Pseudomonas aeruginosa = test: Antibacterial activity against aminoglycoside-resistant Pseudomonas aeruginosa ATCC 27853 after 12 to 18 hrs; type: functional
Procedure, shortened: (§1)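 Broth microdilution MIC. Bacteria grown in Trypticase Soy broth at 35 °C for 1–2 h, then adjusted to absorbance 0.08–0.1 at 625 nm. This suspension was diluted into 10 mL broth and dispensed into wells, and 2-fold serial dilutions of compound were added. Plates were incubated at 35 °C for 12–18 h. MIC was the lowest concentration inhibiting growth, with at least three repeats.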

Staphylococcus aureus [1] = test: Antibacterial activity against aminoglycoside-resistant Staphylococcus aureus ATCC 33591 after 12 to 18 hrs; type: functional; procedure, shortened: as §1
Escherichia coli = test: Antibacterial activity against aminoglycoside-susceptible Escherichia coli ATCC 25922 after 12 to 18 hrs; type: functional
Procedure, shortened: (§2)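 Broth microdilution MIC. Bacteria grown in Trypticase Soy broth at 35 °C for 1–2 h, then diluted with broth to an absorbance of 0.08–0.1 at 625 nm. This suspension was further diluted into broth and dispensed into 96-well plates containing 2-fold serial dilutions of compound. Plates were incubated 12–18 h at 35 °C. MIC is the lowest concentration inhibiting growth, repeated at least three times.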

Klebsiella pneumoniae [2] = test: Antibacterial activity against aminoglycoside-resistant Klebsiella pneumoniae ATCC 700603 after 12 to 18 hrs
Staphylococcus aureus [3] = test: Antibacterial activity against aminoglycoside-susceptible Staphylococcus aureus ATCC 25923 after 12 to 18 hrs; type: functional; procedure, shortened: as §2
Klebsiella pneumoniae [4] = test: Antibacterial activity against aminoglycoside-susceptible Klebsiella pneumoniae ATCC 13883 after 12 to 18 hrs; type: functional; procedure, shortened: as §2

Row | SMILES | MIC (Pseudomonas aeruginosa) [µg/mL] | MIC (Staphylococcus aureus [1]) [µg/mL] | MIC (Escherichia coli) [µg/mL] | MIC (Klebsiella pneumoniae [2]) [µg/mL] | MIC (Staphylococcus aureus [3]) [µg/mL] | MIC (Klebsiella pneumoniae [4]) [µg/mL]
1 | CCCCCCNC(=O)O[C@@H]1[C@@H](OC(=O)NCCCCCC)[C@H](N)C[C@H](N)[C@H]1O[C@@H]1CC[C@H](N)[C@@H](CN)O1 | 16 (≈ 29.4 µM) | 16 (≈ 29.4 µM) | 125 (≈ 229 µM) | ≥ 250 | 32 (≈ 58.7 µM) | 4 (≈ 7.34 µM)
2 | NC[C@@H]1CC[C@@H](N)[C@@H](O[C@H]2[C@H](O)[C@@H](O[C@@H]3O[C@H](CO)[C@@H](O)[C@H](O)[C@H]3O)[C@H](N)C[C@@H]2N)O1 | – | – | 64 (≈ 141 µM) | – | 125 (≈ 276 µM) | –
3 | NC[C@H]1O[C@H](O[C@H]2[C@H](O)[C@@H](O[C@@H]3O[C@H](CO)[C@@H](O)[C@H](O)[C@H]3O)[C@H](N)C[C@@H]2N)CC[C@@H]1N | – | – | ≥ 250 | – | ≥ 250 | –
4 | C[C@H]1O[C@@H](O[C@@H]2[C@@H](O)[C@H](O[C@@H]3CC[C@H](N)[C@@H](CN)O3)[C@@H](N)C[C@H]2N)[C@H](O)[C@@H](N)[C@@H]1O | – | – | 16 (≈ 36.7 µM) | – | 8 (≈ 18.4 µM) | –
5 | CCCCCCNC(=O)O[C@@H]1[C@@H](O)[C@H](O[C@H]2O[C@H](CN)[C@@H](O)[C@H](O)[C@H]2N)[C@@H](N)C[C@H]1N | 64 (≈ 142 µM) | ≥ 250 | – | 125 (≈ 278 µM) | – | 16 (≈ 35.6 µM)
6 | CCCCCCNC(=O)O[C@@H]1[C@@H](O)[C@H](O[C@H]2O[C@H](CN)CC[C@H]2N)[C@@H](N)C[C@H]1N | 16 (≈ 38.3 µM) | 64 (≈ 153 µM) | ≥ 250 | 125 (≈ 299 µM) | 125 (≈ 299 µM) | 16 (≈ 38.3 µM)
7 | CCCCCCNC(=O)O[C@@H]1[C@@H](O)[C@H](O[C@@H]2CC[C@H](N)[C@@H](CN)O2)[C@@H](N)C[C@H]1N | 16 (≈ 38.3 µM) | 64 (≈ 153 µM) | ≥ 250 | ≥ 250 | 32 (≈ 76.6 µM) | 16 (≈ 38.3 µM)
8 | C[C@H]1O[C@@H](O[C@@H]2[C@@H](O)[C@H](N)C[C@H](N)[C@H]2O[C@H]2O[C@H](CN)CC[C@H]2N)[C@@H](O)[C@@H](O)[C@@H]1N | – | – | 16 (≈ 36.7 µM) | – | 4 (≈ 9.18 µM) | –
9 | NC[C@H]1O[C@H](O[C@H]2[C@H](O)[C@@H](O)[C@H](N)C[C@@H]2N)CC[C@@H]1N | – | – | ≥ 250 | – | 64 (≈ 220 µM) | –
10 | CCCCCCNC(=O)O[C@@H]1[C@@H](OC(=O)NCCCCCC)[C@H](N)C[C@H](N)[C@H]1O[C@H]1O[C@H](CN)[C@@H](O)[C@H](O)[C@H]1N | 125 (≈ 217 µM) | 125 (≈ 217 µM) | – | 125 (≈ 217 µM) | – | 32 (≈ 55.5 µM)
11 | C[C@H]1O[C@@H](O[C@@H]2[C@@H](O)[C@H](N)C[C@H](N)[C@H]2O[C@@H]2CC[C@H](N)[C@@H](CN)O2)[C@@H](O)[C@@H](O)[C@@H]1N | – | – | 125 (≈ 287 µM) | – | 125 (≈ 287 µM) | –
12 | NC[C@@H]1CC[C@@H](N)[C@@H](O[C@H]2[C@H](O)[C@@H](O[C@@H]3OC[C@@H](O)[C@H](N)[C@H]3O)[C@H](N)C[C@@H]2N)O1 | – | – | 4 (≈ 9.49 µM) | – | 2 (≈ 4.75 µM) | –
13 | NC[C@@H]1O[C@H](O[C@H]2[C@@H](O)[C@H](O[C@@H]3[C@@H](O)[C@H](N)C[C@H](N)[C@H]3O[C@H]3O[C@H](CN)[C@@H](O)[C@H](O)[C@H]3N)O[C@@H]2CO)[C@H](N)[C@@H](O)[C@@H]1O [FRAMYCETIN] | – | – | 4 (≈ 6.51 µM) | – | 1 (≈ 1.63 µM) | –
14 | NC[C@@H]1CC[C@@H](N)[C@@H](O[C@H]2[C@H](O)[C@@H](O)[C@H](N)C[C@@H]2N)O1 [GENTAMINE C1A] | – | – | 32 (≈ 110 µM) | – | 16 (≈ 55.1 µM) | –
15 | NC[C@H]1O[C@H](O[C@H]2[C@H](O)[C@@H](O[C@H]3O[C@H](CO)[C@@H](O)[C@H](N)[C@H]3O)[C@H](N)C[C@@H]2N)[C@H](O)[C@@H](O)[C@@H]1O [KANAMYCIN] | – | – | 4 (≈ 8.26 µM) | – | 2 (≈ 4.13 µM) | –
16 | NC[C@H]1O[C@H](O[C@H]2[C@H](O)[C@@H](O)[C@H](N)C[C@@H]2N)[C@H](N)[C@@H](O)[C@@H]1O [NEAMINE] | 64 (≈ 199 µM) | 125 (≈ 388 µM) | 32 (≈ 99.3 µM) | 16 (≈ 49.6 µM) | 4 (≈ 12.4 µM) | 2 (≈ 6.2 µM)
